Data as given in ChEMBL document CHEMBL1932924, “Design, synthesis, and biological evaluation of 4-phenylpyrrole derivatives as novel androgen receptor antagonists” (Bioorg Med Chem, 2012).
In brackets after ≈: the same amount, converted by molar mass.

What was measured:
Androgen receptor [1] = biological target: T1, Androgen receptor (Homo sapiens, UniProt P10275); test: Antagonist activity at human androgen receptor expressed in COS7 cells assessed as inhibition of DHT-induced luciferase activity after 24 hrs by reporter gene assay; assay type: functional, cell-based, COS-7
T1 sequence (P10275 whole entry): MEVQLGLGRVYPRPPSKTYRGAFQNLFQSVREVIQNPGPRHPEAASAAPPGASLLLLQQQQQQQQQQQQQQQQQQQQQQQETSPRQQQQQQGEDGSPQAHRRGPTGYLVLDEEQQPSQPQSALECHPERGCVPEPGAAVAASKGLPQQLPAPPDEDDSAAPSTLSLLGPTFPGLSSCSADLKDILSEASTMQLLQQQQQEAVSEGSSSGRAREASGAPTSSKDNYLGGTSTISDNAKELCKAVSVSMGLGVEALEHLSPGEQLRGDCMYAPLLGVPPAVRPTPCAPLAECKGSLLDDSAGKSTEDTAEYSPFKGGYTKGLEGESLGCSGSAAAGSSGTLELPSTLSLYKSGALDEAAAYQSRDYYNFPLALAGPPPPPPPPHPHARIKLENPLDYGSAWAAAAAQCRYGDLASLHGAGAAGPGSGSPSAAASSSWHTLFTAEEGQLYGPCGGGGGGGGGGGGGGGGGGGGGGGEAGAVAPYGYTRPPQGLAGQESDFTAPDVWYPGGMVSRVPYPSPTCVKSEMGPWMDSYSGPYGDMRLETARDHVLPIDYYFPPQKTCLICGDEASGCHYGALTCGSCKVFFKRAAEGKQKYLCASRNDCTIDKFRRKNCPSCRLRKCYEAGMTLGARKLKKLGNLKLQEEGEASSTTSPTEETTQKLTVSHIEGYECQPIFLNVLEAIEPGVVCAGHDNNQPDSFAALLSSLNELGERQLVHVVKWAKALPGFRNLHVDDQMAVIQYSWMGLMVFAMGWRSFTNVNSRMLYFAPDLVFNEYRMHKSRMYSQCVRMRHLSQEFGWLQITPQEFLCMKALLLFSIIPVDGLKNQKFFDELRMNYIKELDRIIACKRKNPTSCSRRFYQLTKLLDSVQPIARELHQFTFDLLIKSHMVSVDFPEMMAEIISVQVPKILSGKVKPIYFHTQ

Androgen receptor [2] = biological target: T2, Androgen receptor (Homo sapiens, UniProt P10275, W742C); test: Agonist activity at human androgen receptor W741C mutant expressed in COS7 cells assessed as luciferase activity after 24 hrs by reporter gene assay; assay type: functional, cell-based, COS-7
T2 sequence (P10275 whole entry W742C): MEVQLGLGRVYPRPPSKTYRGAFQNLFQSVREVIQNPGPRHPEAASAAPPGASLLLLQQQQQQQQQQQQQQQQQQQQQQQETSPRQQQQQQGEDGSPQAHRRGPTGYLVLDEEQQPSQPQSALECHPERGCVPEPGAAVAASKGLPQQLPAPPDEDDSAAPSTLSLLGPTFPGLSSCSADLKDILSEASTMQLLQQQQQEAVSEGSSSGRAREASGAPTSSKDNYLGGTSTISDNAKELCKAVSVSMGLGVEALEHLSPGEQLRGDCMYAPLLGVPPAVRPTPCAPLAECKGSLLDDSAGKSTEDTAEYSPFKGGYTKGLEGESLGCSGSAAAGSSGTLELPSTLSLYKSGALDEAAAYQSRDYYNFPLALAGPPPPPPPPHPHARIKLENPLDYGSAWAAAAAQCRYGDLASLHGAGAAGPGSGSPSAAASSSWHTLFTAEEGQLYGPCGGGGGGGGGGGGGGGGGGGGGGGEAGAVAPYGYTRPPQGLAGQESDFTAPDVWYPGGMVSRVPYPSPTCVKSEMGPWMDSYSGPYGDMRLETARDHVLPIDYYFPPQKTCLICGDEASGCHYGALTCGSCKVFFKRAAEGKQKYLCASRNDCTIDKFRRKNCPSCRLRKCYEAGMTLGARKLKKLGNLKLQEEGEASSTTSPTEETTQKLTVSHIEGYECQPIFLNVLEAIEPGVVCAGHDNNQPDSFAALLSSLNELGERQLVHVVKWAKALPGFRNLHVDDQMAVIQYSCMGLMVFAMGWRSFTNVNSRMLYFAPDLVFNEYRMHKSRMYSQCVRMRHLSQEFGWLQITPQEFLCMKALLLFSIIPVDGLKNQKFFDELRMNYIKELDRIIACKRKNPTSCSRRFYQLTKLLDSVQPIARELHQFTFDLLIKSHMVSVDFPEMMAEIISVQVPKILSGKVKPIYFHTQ

Androgen receptor [3] = biological target: T3, Androgen receptor (Homo sapiens, UniProt P10275, T878A); test: Agonist activity at human androgen receptor T877A mutant expressed in COS7 cells assessed as luciferase activity after 24 hrs by reporter gene assay; assay type: functional, cell-based, COS-7
T3 sequence (P10275 whole entry T878A): as the sequence (P10275 whole entry W742C) above, with C742W, T878A counted along it

Androgen receptor [4] = biological target: T3, Androgen receptor; test: Antagonist activity at human androgen receptor T877A mutant expressed in COS7 cells assessed as inhibition of DHT-induced luciferase activity after 24 hrs by reporter gene assay; assay type: functional, cell-based, COS-7
Androgen receptor [5] = biological target: T2, Androgen receptor; test: Antagonist activity at human androgen receptor W741C mutant expressed in COS7 cells assessed as inhibition of DHT-induced luciferase activity after 24 hrs by reporter gene assay; assay type: functional, cell-based, COS-7
Androgen receptor [6] = biological target: T1, Androgen receptor; test: Displacement of [17-alpha-methyl-3H]-mibolerone from human androgen receptor expressed in HEK293 derived FreeStyle293F cells after 3 hrs; assay type: cell-based
Androgen receptor [7] = biological target: T1, Androgen receptor; test: Agonist activity at human androgen receptor expressed in COS7 cells assessed as luciferase activity after 24 hrs by reporter gene assay; assay type: functional, cell-based, COS-7
Androgen receptor [8] = biological target: T3, Androgen receptor; test: Displacement of [17-alpha-methyl-3H]-mibolerone from human androgen receptor T877A mutant expressed in HEK293 derived FreeStyle293F cells after 3 hrs; assay type: cell-based
[9] = Solubility in aqueous buffer solution at pH 6.8; assay type: physicochemical
Procedure, shortened: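 DMSO stock added to aqueous buffer at pH 6.8 and incubated. Precipitate removed by filtration; filtrate concentration measured by HPLC.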

IC50 (Androgen receptor [1]) | EC50 (Androgen receptor [2]) | EC50 (Androgen receptor [3]) | IC50 (Androgen receptor [4]) | IC50 (Androgen receptor [5]) | IC50 (Androgen receptor [6]) | EC50 (Androgen receptor [7]) | IC50 (Androgen receptor [8]) | solubility [9] | SMILES
0.34 µM | > 10 µM | > 10 µM | 0.16 µM | 3.2 µM | 0.0055 µM | > 10 µM | 0.0052 µM | – | CCOC(=O)c1c(-c2ccc([N+](=O)[O-])cc2)c(C)n(Cc2ccccc2)c1C
0.49 µM | > 10 µM | > 10 µM | 0.21 µM | 3.1 µM | 0.0067 µM | > 10 µM | 0.0022 µM | – | Cc1cc(-c2ccc([N+](=O)[O-])cc2)c(C)n1Cc1ccccc1
4.3 µM | > 10 µM | > 10 µM | 2.1 µM | > 10 µM | 0.55 µM | > 10 µM | 0.22 µM | – | CCOC(=O)c1c(-c2ccc([N+](=O)[O-])cc2)c(C)n(-c2ccccc2)c1C
4.1 µM | > 10 µM | > 10 µM | 0.97 µM | > 10 µM | 0.15 µM | > 10 µM | 0.052 µM | – | CCOC(=O)c1c(-c2ccc([N+](=O)[O-])cc2)c(C)n(CCc2ccccc2)c1C
2.4 µM | > 10 µM | > 10 µM | 1.5 µM | 7.7 µM | 0.15 µM | > 10 µM | 0.085 µM | – | CCOC(=O)c1c(-c2ccc([N+](=O)[O-])cc2)c(C)n(C(=O)c2ccccc2)c1C
0.5 µM | > 10 µM | > 10 µM | 0.21 µM | 6.2 µM | 0.047 µM | > 10 µM | 0.03 µM | – | CCOC(=O)c1c(-c2ccc([N+](=O)[O-])cc2)c(C)n(C)c1C
0.27 µM | > 10 µM | > 10 µM | 0.12 µM | 0.71 µM | 0.027 µM | > 10 µM | 0.023 µM | – | COC(=O)c1c(-c2ccc(C#N)cc2)c(C)n(Cc2ccccc2)c1C
0.32 µM | > 10 µM | > 10 µM | 0.81 µM | 1.4 µM | 0.49 µM | > 10 µM | 1.1 µM | – | Cc1c(-c2ccc(C#N)cc2)c(C#N)cn1Cc1cnc(Cl)c(CO)c1
4.6 µM | > 10 µM | > 10 µM | 0.9 µM | 6.5 µM | 0.39 µM | > 10 µM | 0.13 µM | – | CC(=O)c1c(-c2ccc([N+](=O)[O-])cc2)c(C)n(Cc2ccccc2)c1C
0.1 µM | > 10 µM | > 10 µM | 0.44 µM | 0.6 µM | 0.014 µM | > 10 µM | 0.15 µM | 3.5 µg/mL (≈ 10.2 µM) | Cc1c(C#N)c(-c2ccc(C#N)cc2)c(C)n1Cc1cncc(CO)c1
0.065 µM | 3.6 µM | > 10 µM | 0.19 µM | 0.18 µM | 0.0034 µM | 2.2 µM | 0.023 µM | 5.1 µg/mL (≈ 16.3 µM) | Cc1c(C#N)c(-c2ccc(C#N)cc2)c(C)n1Cc1cccnc1
0.045 µM | > 10 µM | > 10 µM | 0.1 µM | 0.91 µM | 0.009 µM | > 10 µM | 0.024 µM | 0.83 µg/mL (≈ 2.39 µM) | Cc1c(C#N)c(-c2ccc(C#N)cc2)c(C)n1Cc1ccc(Cl)nc1
3.8 µM | > 10 µM | > 10 µM | 0.66 µM | > 10 µM | 0.3 µM | > 10 µM | 0.092 µM | – | Cc1c(CO)c(-c2ccc([N+](=O)[O-])cc2)c(C)n1Cc1ccccc1
3.8 µM | > 10 µM | > 10 µM | 3.7 µM | 7.2 µM | 0.31 µM | > 10 µM | 0.35 µM | – | CCOC(=O)c1c(-c2ccc([N+](=O)[O-])cc2)c(C)n(CC2CCCCC2)c1C
0.17 µM | > 10 µM | > 10 µM | 0.91 µM | 0.76 µM | 0.078 µM | > 10 µM | 0.16 µM | – | Cc1c(C#N)c(-c2ccc(C#N)cc2)cn1Cc1cnc(Cl)c(CO)c1
2.6 µM | > 10 µM | > 10 µM | 1.3 µM | 3.7 µM | 0.13 µM | > 10 µM | 0.065 µM | – | COC(=O)c1c(-c2ccccc2)c(C)n(Cc2ccccc2)c1C
0.04 µM | > 10 µM | > 10 µM | 0.041 µM | 0.38 µM | 0.0014 µM | > 10 µM | 0.003 µM | 0.35 µg/mL (≈ 1.12 µM) | Cc1c(C#N)c(-c2ccc(C#N)cc2)c(C)n1Cc1ccccc1
0.3 µM | > 10 µM | > 10 µM | 0.15 µM | 0.74 µM | 0.005 µM | > 10 µM | 0.0038 µM | – | COC(=O)c1c(-c2ccc([N+](=O)[O-])cc2)c(C)n(Cc2ccccc2)c1C
0.24 µM | > 10 µM | > 10 µM | 0.34 µM | 4.2 µM | 0.022 µM | > 10 µM | 0.034 µM | – | CCOC(=O)c1c(C)[nH]c(C)c1-c1ccc([N+](=O)[O-])cc1

SMILES | IC50 (Androgen receptor [1]) | EC50 (Androgen receptor [2]) | EC50 (Androgen receptor [3]) | IC50 (Androgen receptor [4]) | IC50 (Androgen receptor [5]) | IC50 (Androgen receptor [6]) | EC50 (Androgen receptor [7]) | IC50 (Androgen receptor [8]) | solubility [9]
CCOC(=O)c1c(-c2ccc([N+](=O)[O-])cc2)c(C)n(S(=O)(=O)c2ccccc2)c1C | 4.7 µM | > 10 µM | > 10 µM | 4.7 µM | > 10 µM | 0.13 µM | > 10 µM | 0.062 µM | –
COC(=O)c1c(-c2ccc(C#N)c(C(F)(F)F)c2)c(C)n(Cc2ccccc2)c1C | 0.32 µM | > 10 µM | 5.4 µM | 0.69 µM | 3.3 µM | 0.0039 µM | > 10 µM | 0.0047 µM | –
Cc1c(C(=O)O)c(-c2ccc([N+](=O)[O-])cc2)c(C)n1Cc1ccccc1 | 8.7 µM | > 10 µM | > 10 µM | 6.5 µM | > 10 µM | 0.62 µM | > 10 µM | 0.19 µM | –
